From ChEMBL document CHEMBL1649390, “New (RS)-benzoxazepin-purines with antitumour activity: The chiral switch from (RS)-2,6-dichloro-9-[1-(p-nitrobenzenesulfonyl)-1,2,3,5-tetrahydro-4,1-benzoxazepin-3-yl]-9H-purine” (Eur J Med Chem, 2011)

Key:
[1] = Cell cycle arrest in human MCF10A cells assessed as accumulation at G0/G1 phase after 48 hrs using propidium iodide staining by flow cytometry (reference value: 65.70 +/- 1.14 %); assay type: ADME, cell-based; details: mcf-10a
MDA-MB-231 [2] = assay: Cytotoxicity against human MDA-MB-231 cells expressing high level of p53 […]; assay type: functional, cell-based
MCF7 [3] = assay: Induction of apoptosis in human MCF7 cells assessed as cell viability at IC50 concentration after 24 hrs using V-FITC and propidium iodide staining by flow cytometry (reference value: 90.42 +/- 0.63 %); assay type: functional
MCF7 [4] = assay: Induction of apoptosis in human MCF7 cells assessed as early apoptotic cells at IC50 concentration after 48 hrs using V-FITC and propidium iodide staining by flow cytometry relative to control; assay type: functional
MCF7 [5] = assay: Induction of apoptosis in human MCF7 cells assessed as late apoptotic cells at IC50 concentration after 24 hrs using V-FITC and propidium iodide staining by flow cytometry (reference value: 1.11 +/- 0.24 %); assay type: functional
MCF7 [6] = assay: Induction of apoptosis in human MCF7 cells assessed as necrotic cells at IC50 concentration after 24 hrs using V-FITC and propidium iodide staining by flow cytometry (reference value: 9.55 +/- 0.21 %); assay type: functional
MCF7 [7] = assay: Cell cycle arrest in human MCF7 cells assessed as accumulation at G0/G1 phase after 48 hrs using propidium iodide staining by flow cytometry (reference value: 89.88 +/- 1.73 %); assay type: functional
MDA-MB-231 [8] = assay: Cell cycle arrest in human MDA-MB-231 cells assessed as accumulation at S phase after 48 hrs using propidium iodide staining by flow cytometry (reference value: 26.35 +/- 0.03 %); assay type: functional
[9] = Cell cycle arrest in human MCF10A cells assessed as accumulation at S phase after 48 hrs using propidium iodide staining by flow cytometry (reference value: 21.78 +/- 0.46 %); assay type: ADME, cell-based; details: mcf-10a
MCF7 [10] = assay: Induction of apoptosis in human MCF7 cells assessed as late apoptotic cells at IC50 concentration after 24 hrs using V-FITC and propidium iodide staining by flow cytometry (reference value: 0.03 +/- 0.01 %); assay type: functional
MDA-MB-231 [11] = assay: Cell cycle arrest in human MDA-MB-231 cells assessed as accumulation at G2/M phase after 48 hrs using propidium iodide staining by flow cytometry (reference value: 31.59 +/- 0.03 %); assay type: functional
MCF7 [12] = assay: Induction of apoptosis in human MCF7 cells assessed as early apoptotic cells at IC50 concentration after 24 hrs using V-FITC and propidium iodide staining by flow cytometry relative to control; assay type: functional
MCF7 [13] = assay: Cell cycle arrest in human MCF7 cells assessed as accumulation at S phase after 48 hrs using propidium iodide staining by flow cytometry (reference value: 8.55 +/- 0.40 %); assay type: functional
MCF7 [14] = assay: Cytotoxicity against human MCF7 cells expressing wild type p53 and ras mutant […]; assay type: functional, cell-based
MCF7 [15] = assay: Cell cycle arrest in human MCF7 cells assessed as accumulation at G2/M phase after 48 hrs using propidium iodide staining by flow cytometry (reference value: 1.57 +/- 2.12 %); assay type: functional
[16] = Cell cycle arrest in human MCF10A cells assessed as accumulation at G2/M phase after 48 hrs using propidium iodide staining by flow cytometry (reference value: 12.55 +/- 0.68 %); assay type: ADME, cell-based; details: mcf-10a
MCF7 [17] = assay: Induction of apoptosis in human MCF7 cells assessed as necrotic cells at IC50 concentration after 48 hrs using V-FITC and propidium iodide staining by flow cytometry (reference value: 12.61 +/- 7.50 %); assay type: functional
MCF7 [18] = assay: Induction of apoptosis in human MCF7 cells assessed as viable cells at IC50 concentration after 48 hrs using V-FITC and propidium iodide staining by flow cytometry (reference value: 86.26 +/- 7.25 %)
MDA-MB-231 [19] = assay: Cell cycle arrest in human MDA-MB-231 cells assessed as accumulation at G0/G1 phase after 48 hrs using propidium iodide staining by flow cytometry (reference value: 42.06 +/- 0.01 %); assay type: functional
[20] = Therapeutic index, ratio of IC50 for human MCF10A cells to IC50 for human MDA-MB-231 cells expressing high level of p53; assay type: cell-based; details: MCF10A cells versus MDA-MB-231 cells (high level of p53), read-out: Ratio IC50
Summary of the method: (§1)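 Ratio of IC50 in non-tumour MCF-10A to IC50 in the tumour line, both from the SRB growth assay described for cytotoxicity.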

[21] = Cytotoxicity against human MCF10A cells […] by SRB assay; assay type: cell-based; details: MCF-10A
[22] = Therapeutic index, ratio of IC50 for human MCF10A cells to IC50 for human MCF7 cells expressing wild type p53 and ras mutant; assay type: cell-based; details: MCF10A cells versus MCF7 cells (wild type p53, ras mutant), read-out: Ratio IC50; summary of the method: as §1

SMILES	IC50 (MDA-MB-231 [2]) [nM]	Activity (MCF7 [3]) [%]	Activity (MCF7 [4]) [%]	Activity (MCF7 [5]) [%]	Activity (MCF7 [6]) [%]	Activity (MCF7 [10]) [%]	Activity (MCF7 [12]) [%]	IC50 (MCF7 [14]) [nM]	Activity (MCF7 [17]) [%]	viability (MCF7 [18]) [%]	selectivity ratio [20]	IC50 [21] [nM]	selectivity ratio [22]	other results
O=[N+]([O-])c1ccc(S(=O)(=O)N2C[C@H](n3cnc4c(Cl)nc(Cl)nc43)OCc3ccccc32)cc1	110	88.56	41.99	10.51	10.23	0.51	0.68	190	2.94	44.55	–	–	–	Activity [1]: 65.33%; Activity (MCF7 [7]): 87.22%; Activity (MDA-MB-231 [8]): 2.98%; Activity [9]: 22%; Activity (MDA-MB-231 [11]): 46.24%; Activity (MCF7 [13]): 11.06%; Activity (MCF7 [15]): 1.22%; Activity [16]: 12.68%; Activity (MDA-MB-231 [19]): 50.78%
O=[N+]([O-])c1ccc(S(=O)(=O)N2C[C@@H](n3cnc4c(Cl)nc(Cl)nc43)OCc3ccccc32)cc1	110	89.36	28.82	5.35	10.37	0.34	0.1	100	1.84	63.98	–	–	–	Activity [1]: 64.22%; Activity (MCF7 [7]): 89.02%; Activity (MDA-MB-231 [8]): 29.37%; Activity [9]: 25.02%; Activity (MDA-MB-231 [11]): 30.67%; Activity (MCF7 [13]): 7.88%; Activity (MCF7 [15]): 3.1%; Activity [16]: 10.76%; Activity (MDA-MB-231 [19]): 39.97%
Cc1cn(C2CN(S(=O)(=O)c3ccc([N+](=O)[O-])cc3)c3ccccc3CO2)c(=O)[nH]c1=O (stereo not drawn)	–	–	–	–	–	–	–	39800	–	–	–	–	–	–
O=[N+]([O-])c1ccccc1S(=O)(=O)N1CC(n2cnc3c(Cl)nc(Cl)nc32)OCc2ccccc21 (racemic)	280	91.65	19.61	2.64	8.33	0.01	0.01	383	3.43	74.31	5.5	1530	4	–
O=[N+]([O-])c1ccc(S(=O)(=O)N2CC(n3cnc4c(Br)ncnc43)OCc3ccccc32)cc1 (racemic)	–	95.7	35.64	2.4	4.26	0.01	0.01	1230	10.92	51.04	–	–	–	–
O=[N+]([O-])c1ccccc1S(=O)(=O)N1CC(n2cnc3c(Br)ncnc32)OCc2ccccc21 (racemic)	–	91.95	24.43	4.19	8.04	0	0	3620	3.76	67.6	–	–	–	–
O=[N+]([O-])c1ccccc1S(=O)(=O)N1CC(n2cnc3c(I)nc(Cl)nc32)OCc2ccccc21 (racemic)	256	92.22	24.27	9.33	7.69	0.08	0	610	8.08	58.32	1.37	351	0.57	Activity [1]: 66.69%; Activity (MCF7 [7]): 84.1%; Activity (MDA-MB-231 [8]): 28.82%; Activity [9]: 21.98%; Activity (MDA-MB-231 [11]): 30.3%; Activity (MCF7 [13]): 9.53%; Activity (MCF7 [15]): 6.38%; Activity [16]: 11.34%; Activity (MDA-MB-231 [19]): 40.38%
Nc1ccccc1S(=O)(=O)N1CC(n2cnc3c(Cl)nc(Cl)nc32)OCc2ccccc21 (racemic)	467	82.1	18.89	2.77	17.61	0.28	0.02	820	1.99	76.34	3.25	1520	1.85	–
O=S(=O)(c1ccccc1NO)N1CC(n2cnc3c(Cl)nc(Cl)nc32)OCc2ccccc21 (racemic)	487	90.86	18.73	4.92	9.11	0.11	0	1530	5.52	70.82	2.53	1230	0.8	–
c1ccc(Sc2nc(Sc3ccccc3)c3ncn(C4CNc5ccccc5CO4)c3n2)cc1 (racemic)	–	87.29	18.64	4.52	12.68	0.07	0	9710	4.98	71.84	–	–	–	–
Clc1nc(Sc2ccccc2)c2ncn(C3CNc4ccccc4CO3)c2n1 (racemic)	–	83.09	15.81	3.88	7.55	0.07	0.07	13800	4.01	76.3	–	–	–	–
COC(CN(c1ccccc1CO)S(=O)(=O)c1ccc([N+](=O)[O-])cc1)n1cnc2c(Cl)nc(Cl)nc21 (racemic)	409	94.76	43.3	2.17	4.88	0.18	0.02	355	4.81	49.71	4.55	1860	5.25	–
O=[N+]([O-])c1ccccc1S(=O)(=O)N1CC(n2cnc3nc(Cl)nc(Cl)c32)OCc2ccccc21 (racemic)	318	95.03	13.93	3.8	4.94	0.02	0.02	990	2.48	79.78	4	1260	1.27	–
Cc1cn(C2CS(=O)(=O)c3ccccc3CO2)c(=O)[nH]c1=O (racemic)	–	–	–	–	–	–	–	12700	–	–	–	–	–	–
Cc1cn(C2C[S+]([O-])c3ccccc3CO2)c(=O)[nH]c1=O (racemic)	–	–	–	–	–	–	–	30000	–	–	–	–	–	–
Cc1cn(C2CN(S(=O)(=O)c3ccccc3[N+](=O)[O-])c3ccccc3CO2)c(=O)[nH]c1=O (racemic)	–	–	–	–	–	–	–	45200	–	–	–	–	–	–
O=c1[nH]cc(F)c(=O)[nH]1 [FLUOROURACIL]	–	–	–	–	–	–	–	–	–	–	–	–	–	Activity [1]: 34.2%; Activity (MCF7 [7]): 87.4%; Activity (MDA-MB-231 [8]): 35.39%; Activity [9]: 55.74%; Activity (MDA-MB-231 [11]): 25.63%; Activity (MCF7 [13]): 6.06%; Activity (MCF7 [15]): 8.06%; Activity [16]: 9.56%; Activity (MDA-MB-231 [19]): 38.98%
CC(=O)O[C@H]1C(=O)[C@@]2(C)[C@H]([C@H](OC(=O)c3ccccc3)[C@]3(O)C[C@H](OC(=O)[C@H](O)[C@@H](NC(=O)c4ccccc4)c4ccccc4)C(C)=C1C3(C)C)[C@]1(OC(C)=O)CO[C@@H]1C[C@@H]2O [PACLITAXEL]	–	–	–	–	–	–	–	–	–	–	–	–	–	Activity [1]: 36.76%; Activity (MCF7 [7]): 62.48%; Activity (MDA-MB-231 [8]): 0%; Activity [9]: 39.75%; Activity (MDA-MB-231 [11]): 0%; Activity (MCF7 [13]): 19.01%; Activity (MCF7 [15]): 18.5%; Activity [16]: 23.5%; Activity (MDA-MB-231 [19]): 100%
